Assay outcomes (PubChem)
UPR XBP1 act = activators of adaptive XBP1 UPR arm, primary screen, cell-based, CHO-XBP1 luciferase reporter, luminescence, uHTS; activation, % at 20 µM; 0.33% of 330,000 active; IRE1-XBP1 UPR activation; percent of tunicamycin response, DMSO as zero;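 active means versus positive control, 20 µM dose yields 30% or more activation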;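 further: 100% = tunicamycin at 10 µg/mL and 0% = DMSO only wells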
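assay system = CHO-XBP1 luciferase reporter cells | amount = 1000 cells/well | buffer or medium = F12 plus 10% FBS | compound dosing = single point, 20 µM final compound, 1% DMSO | incubation = 16-18 h cell attachment at 37 °C, then 6 h compound exposure | detection = Steady-Glo luminescence read | controls = tunicamycin 10 µg/mL and vehicle-only wells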
Gli-Sufu antag = Gli-Sufu pathway antagonists, primary screen, luciferase luminescence, Sufu-KO-LIGHT cells, uHTS | Sufu-KO-LIGHT fibroblasts, Gli luciferase reporter luminescence | 0.74% of 340,000 active | inhibition, % at 5 µM;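 active means inhibition above about 55%, limit read from the data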;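 further: 0% = DMSO-treated cells and 100% = wells with medium but no cells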
UPR CHOP act = activators of apoptotic CHOP UPR arm, primary screen, cell-based, CHO-CHOP luciferase reporter, luminescence, uHTS; 0.34% of 330,000 active; UPR activation; percent of tunicamycin response over DMSO baseline; activation, % at 10 µM;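 active means at 10 µM dose, activation of 40% or more, normalized to positive control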;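 further: 100% = tunicamycin at 10 µg/mL and 0% = DMSO alone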
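Assay system: CHO cells with stable CHOP pathway luciferase reporter; Buffer or medium: F12 plus 10% serum; Times: 16-18 h cell attachment, then 6 h compound exposure, 37 °C; Signal: luciferase luminescence; Read-out basis: percent activation relative to tunicamycin control; Control set: tunicamycin high control, DMSO low control.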
CHOP inh = inhibitors of CHOP promoter induction, primary screen, cell-based, unfolded protein response, luciferase reporter. AID 2732, 2010. 3.8% of 220,000 active. inhibition, % at 10 µM. CHO-K1 CHOP-promoter luciferase, tunicamycin-induced, 15-18 h;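 active means compounds that reduced the stress-induced luciferase reporter signal by more than about 70% of percent inhibition, limit read from the data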;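 further: 0% = tunicamycin plus vehicle and 100% = wells without tunicamycin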
697 NFkB inh = inhibitors of PMA/ionomycin-induced NF-kB reporter, 697 cells, primary screen, B-cell NF-kB inhibitor project, cell-based, luminescence, uHTS; 697 B-cell NF-kB luciferase reporter, 16 h; inhibition, % at 4 µM; 0.33% of 330,000 active; in the data active means inhibition above about 35%
Jurkat NFkB inh = inhibitors of induced NF-kB luciferase reporter, primary screen, TCR NF-kB activation inhibitor project, cell-based, luminescence, uHTS; Jurkat, PMA/ionomycin-induced NF-kB luciferase reporter; inhibition, % at 4 µM; 0.53% of 330,000 active; in the data active means inhibition above about 50%
Starred values were filed as active, the others as inactive; . = not tested or not shown. The list is not random: actives were taken first. Their share in the collection is about 3.9%.

SMILES	UPR XBP1 act	Gli-Sufu antag	UPR CHOP act	CHOP inh	697 NFkB inh	Jurkat NFkB inh
COc1ccc(N=Cc2c(O)ccc3ccccc23)cc1	-3.9	1.0	-0.3	79.5*	16.7	-0.7
COc1ccc(-c2cc(C(=O)Nc3cc(C)nn3-c3ccccc3)no2)cc1	-2.5	8.9	3.8	11.1	15.2	-1.8
O=C(CCCOc1ccc(Cl)cc1Cl)N/N=C/c1ccccc1	-2.7	-0.5	-0.6	-11.6	-5.1	2.0
CCOC(=O)c1oc2ccc(S(=O)(=O)n3nc(-c4ccccc4)cc3N)cc2c1C	1.1	47.3	5.0	85.2*	-12.7	32.6
CN(C)S(=O)(=O)c1cccc(NC(=O)COc2cccc3ccccc23)c1	-1.8	-0.6	0.1	.	3.0	-0.7
Cc1ccc(C)c(NC(=S)NC(NC(=O)OCc2ccccc2)C(Cl)(Cl)Cl)c1 (centres undefined)	-2.0	9.3	3.6	91.8*	-13.0	7.8
CC1Oc2ccccc2N(Cc2ccccc2Cl)C1=O (centres undefined)	2.4	-0.9	3.7	88.7*	7.1	11.5
COCCNC(=O)c1cnn2c1NC(c1ccco1)CC2C(F)(F)F (centres undefined)	-2.3	4.7	-2.1	-4.2	10.7	16.0
CC(C)(CNC(=O)CNC(=O)c1ccc(Cl)cc1Cl)N1CCOCC1	-2.7	-7.5	-0.3	.	-1.7	7.9
O=C(CNC(=O)c1ccco1)OCC(=O)c1ccc(Br)cc1	3.3	-10.1	-2.9	.	12.4	4.9
Cc1cc(C(=O)CSc2nc3ccccc3[nH]2)c(C)n1CC1CCCO1 (centres undefined)	-3.9	42.8	-3.0	73.8*	-175.8	-76.5
Cc1cc(C(=O)NNCc2ccccc2)no1	-3.3	-8.7	3.3	.	5.0	-0.9
O=C(CNCCC1=CCCCC1)Nc1ccccc1N1CCCCC1	1.2	6.7	1.4	91.8*	-8.7	-0.8
Cc1ccc(O)c(CP(=O)(c2ccccc2)c2ccccc2)c1	-2.1	3.9	0.6	-22.2	18.7	1.7
CC(=O)c1ccc(NC(=O)COC(=O)c2c3c(nc4ccccc24)/C(=C\c2cccs2)CCC3)cc1	-4.3	12.1	5.4	76.8*	1.7	12.4
Cc1cccc(N=C2NN=C(c3c(C)[nH]c4ccccc34)CS2)c1	-1.2	-2.5	1.2	72.5*	-20.0	-16.6
O=C(Cn1cnc2ccccc21)Nc1ccc2c(c1)OCCCO2	-3.8	28.9	0.7	.	-17.8	10.6
Cc1ccc(/C=C/C(=O)c2ccccc(=O)c2O)cc1C	.	-2.3	.	70.8*	.	.
O=[N+]([O-])c1cc([N+](=O)[O-])c2cccnc2c1Oc1ccccc1O	.	19.2	.	85.7*	.	.
COc1cc(NC(=O)CSc2nc(C3CC3)nc3ccccc23)cc(OC)c1	7.5	-18.2	-0.2	.	14.4	-3.3
C=CCN(c1nc(C)c(Br)c(OC)n1)S(=O)(=O)c1ccc(C)cc1	-0.4	5.9	-2.0	.	-9.0	8.9
COc1ccc(N2CCN(c3ncnc4c3cnn4-c3ccc(C)cc3C)CC2)cc1	-0.2	27.8	4.2	74.4*	-14.6	36.9
CCCOc1ccc(/C=C/C(=O)Nc2ccc([N+](=O)[O-])cc2)cc1	-0.5	-8.5	-1.1	95.4*	-4.2	5.7
Cc1ccccc1C(=O)c1cccn1CC(=O)NCCCc1ccccc1	-5.6	-15.1	-2.3	.	-17.3	2.3
O=[N+]([O-])c1ccccc1NCc1c(O)ccc2ccccc12	-4.6	0.4	-0.3	89.1*	-0.8	3.4
CC(C)(C)OC(=O)N1CCCC(C(=O)Nc2cccc(C(=O)N3CCCCC3)c2)C1 (centres undefined)	.	-35.8	.	.	.	.
Cn1c(=O)c2c(SCC(=O)N3CCCc4ccccc43)nc(CC(C)(C)C)nc2n(C)c1=O	-1.5	13.5	4.3	84.2*	-36.8	14.6
